Activity and inhibition data for one molecule are collected here from ChEMBL document CHEMBL4002604, “Evaluation of biological properties of 3,3',4,4'-benzophenonetetracarboxylic dianhydride derivatives and their ability to inhibit hexokinase activity” (2017).

Experiment [1] deals with P19. As to the kind of experiment: Cytotoxicity against differentiated mouse P19 cells assessed as cell mass at 1 to 100 uM after 48 hrs by SRB assay relative to control. Format: functional. Put shortly: (§1)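 Cell mass by SRB assay in P19 cells (CRL-1825), either undifferentiated (P19SCs) or differentiated (P19dCs). Cells exposed to 1, 10 or 100 µM for 24, 48 or 72 h. Values expressed relative to untreated control. Means ± SD from at least 4 independent measurements, 6 repeats each. Significance vs control at p<0.05.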
In general terms: The SRB assay estimates cell density from bound dye.

Experiment [2] addresses T1, Hexokinase-2 (Mus musculus) (UniProt O08528).
T1 sequence (whole entry): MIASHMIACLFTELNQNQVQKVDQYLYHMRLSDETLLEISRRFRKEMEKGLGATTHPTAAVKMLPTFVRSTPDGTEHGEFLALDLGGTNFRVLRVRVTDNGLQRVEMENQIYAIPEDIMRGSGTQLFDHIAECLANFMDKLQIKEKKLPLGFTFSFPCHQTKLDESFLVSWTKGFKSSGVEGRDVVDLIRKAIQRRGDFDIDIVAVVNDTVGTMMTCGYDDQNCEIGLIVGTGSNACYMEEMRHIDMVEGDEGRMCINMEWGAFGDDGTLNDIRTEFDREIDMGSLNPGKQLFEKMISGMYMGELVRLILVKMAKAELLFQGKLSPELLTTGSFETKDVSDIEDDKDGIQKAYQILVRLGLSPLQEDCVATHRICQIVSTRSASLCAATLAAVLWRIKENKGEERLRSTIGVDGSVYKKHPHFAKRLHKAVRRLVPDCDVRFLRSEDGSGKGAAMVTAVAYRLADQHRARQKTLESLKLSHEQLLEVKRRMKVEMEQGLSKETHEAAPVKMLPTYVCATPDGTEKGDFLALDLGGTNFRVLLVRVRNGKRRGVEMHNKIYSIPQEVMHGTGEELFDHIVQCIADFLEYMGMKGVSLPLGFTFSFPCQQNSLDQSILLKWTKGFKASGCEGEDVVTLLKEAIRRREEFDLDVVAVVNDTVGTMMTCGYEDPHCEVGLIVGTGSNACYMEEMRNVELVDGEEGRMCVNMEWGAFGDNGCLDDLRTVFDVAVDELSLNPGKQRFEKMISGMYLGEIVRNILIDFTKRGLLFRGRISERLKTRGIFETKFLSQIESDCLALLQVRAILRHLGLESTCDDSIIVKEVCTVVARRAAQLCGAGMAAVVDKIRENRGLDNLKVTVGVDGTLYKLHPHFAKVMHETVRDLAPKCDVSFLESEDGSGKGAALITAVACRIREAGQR
As to the kind of experiment: Inhibition of HK2 isolated from mouse undifferentiated P19 cell lysates at […] using [U-14C]-labeled glucose as substrate in presence of ATP and NADP by G6PD enzyme coupled spectrophotometric assay. The procedure, abridged: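 Hexokinase activity measured in supernatant of freshly prepared, centrifuged lysates of undifferentiated P19 cells. Buffer was 100 mM Tris-HCl pH 8.0 with 0.5 mM EDTA, 10 mM MgCl2, 2 mM glucose, 0.1 mM NADP and 0.1 U/ml G6PD. After 10 min preincubation at 37°C, 10 mM ATP was added to start the reaction. NADPH formation was followed at 340 nm. Four independent experiments, ≥4 repeats each.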

The subject of experiment [3] is P19. Description: Cytotoxicity against undifferentiated mouse P19 cells assessed as cell mass at 1 to 100 uM after 72 hrs by SRB assay relative to control. Format: functional. The procedure, abridged: as §1
Experiment [4] concerns P19. Description: Cytotoxicity against undifferentiated mouse P19 cells assessed as cell mass at 1 to 100 uM after 48 hrs by SRB assay relative to control. Format: functional. Put shortly: as §1
Experiment [5] concerns P19. As to the kind of experiment: Cytotoxicity against differentiated mouse P19 cells assessed as metabolic activity at 1 to 100 uM after 24 hrs by resazurin assay relative to control. Format: functional. Put shortly: (§2)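 Metabolic activity by resazurin reduction in undifferentiated (P19SCs) or differentiated (P19dCs) P19 cells. Exposure to 1, 10 or 100 µM for 24, 48 or 72 h. Read-out relative to untreated control. Significance vs control at p<0.05.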
Background: Resazurin is reduced to fluorescent resorufin, in cell work by metabolically active cells.

Experiment [6] has as its system P19. As to the kind of experiment: Cytotoxicity against undifferentiated mouse P19 cells assessed as metabolic activity at 1 to 100 uM after 72 hrs by resazurin assay relative to control. Format: functional. The procedure, abridged: as §2
Experiment [7] concerns P19. As to the kind of experiment: Cytotoxicity against undifferentiated mouse P19 cells assessed as metabolic activity at 1 to 100 uM after 48 hrs by resazurin assay relative to control. Format: functional. Put shortly: as §2
Experiment [8] relates to P19. Description: Cytotoxicity against differentiated mouse P19 cells assessed as metabolic activity at 1 to 100 uM after 48 hrs by resazurin assay relative to control. Format: functional. The procedure, abridged:
as §2

The test system of experiment [9] is P19. As to the kind of experiment: Cytotoxicity against undifferentiated mouse P19 cells assessed as metabolic activity at 1 to 100 uM after 24 hrs by resazurin assay relative to control. Format: functional. Put shortly: as §2
Experiment [10] deals with P19. As to the kind of experiment: Cytotoxicity against differentiated mouse P19 cells assessed as cell mass at 1 to 100 uM after 24 hrs by SRB assay relative to control. Format: functional. Put shortly:
as §1

The test system of experiment [11] is P19. As to the kind of experiment: Cytotoxicity against undifferentiated mouse P19 cells assessed as cell mass at 1 to 100 uM after 24 hrs by SRB assay relative to control. Format: functional. Put shortly:
as §1

The test system of experiment [12] is P19. Description: Cytotoxicity against differentiated mouse P19 cells assessed as metabolic activity at 1 to 100 uM after 72 hrs by resazurin assay relative to control. Format: functional. Put shortly:
as §2

Experiment [13] relates to P19. As to the kind of experiment: Cytotoxicity against differentiated mouse P19 cells assessed as cell mass at 1 to 100 uM after 72 hrs by SRB assay relative to control. Format: functional. Put shortly: as §1

Activity calls are given as the source filed them. No cut-off for these calls is given here.

In the case of `OC[C@H]1OC(O)C[C@@H](O)[C@@H]1O` (stereo partly drawn), the Activity turned out to be 93.6% in [1]; 103.8% in experiment [3]; 99.6% in experiment [4]; 90.5% in [5]; 101.3% in experiment [6]; 91.2% in [7]. Further, the Activity is on record as 101.7% in experiment [8]; 100.1% in experiment [9]; 90.5% in [10]; 120.4% in experiment [11]; 94.4% in experiment [12]; 97.4% in [13]. Besides, in experiment [2], the inhibition result was “Active”.
